Among the data in ChEMBL document CHEMBL1641374, “Synthesis of antiproliferative flavones from calycopterin, major flavonoid of Calycopteris floribunda Lamk” (Bioorg Med Chem, 2011) are Activity, IC50 and inhibition values, retold here.

Experiment [1] deals with KB. Description: Cytotoxicity against human KB cells at 10^-6 M after 72 hrs by MTS assay. It is filed as functional. The procedure, abridged: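 KB cells in D-MEM with 10% FCS were seeded at 600 cells/well and dosed 24 h later with flavone at 10^-6 M in DMSO. Controls received DMSO at 1% final. After 72 h, MTS was added for 3 h at 37 °C and A490 read in triplicate. Growth inhibition (%) = (1 − OD treated/OD control)×100.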

Experiment [2] can be described thus: Inhibition of sheep brain tubulin polymerization at 2x10'-5 M after 5 mins. More on the design: species or system Ovis aries. The essentials:
(§1)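 Sheep brain microtubule proteins were purified by two assembly/disassembly cycles (37 °C/0 °C) in 100 mM MES pH 6.6, 1 mM EGTA, 0.5 mM MgCl2. Polymerization rate was followed by turbidity at 350 nm, with deoxypodophyllotoxin as reference. Compounds were tested at ~2×10^-5 M for % inhibition, with IC50 determined for selected compounds.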

Experiment [3] relates to KB. Description: Cytotoxicity against human KB cells after 72 hrs by MTS assay. It is filed as functional, cell-based.
The species named for another experiment is Ovis aries. Description: Inhibition of sheep brain tubulin polymerization after 5 mins. The procedure, abridged: as §1
For the next experiment, the system named is HL-60. Description: Induction of apoptosis in human HL60 cells assessed as induction of caspase 3/7 activation at 100 uM. It is filed as functional, cell-based. The procedure, abridged:
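HL60 cells (20,000/well) were treated 24 and 48 h with compounds in DMSO. Vehicle and doxorubicine served as controls. Fluorescence (ex 360/em 465 nm) was followed over 3 h.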

Active and inactive are the calls of the source. No cut-off for these calls is given here.

`COc1c(I)cc(-c2oc3c(OC)c(OC)c(OC)c(O)c3c(=O)c2OC)cc1I`: the Activity entry in the experiment on KB [1] was “<=13%”.

In the experiment on KB [1], `COc1ccc(-c2oc3c(OC)c(OC)c(OC)c(O)c3c(=O)c2OC)cc1N(C)C` had an Activity of 13%.

Take `COc1ccc(-c2oc3c(OC)c(OC)c(OC)c(O)c3c(=O)c2OC)cc1C#N`: in the experiment on KB [1], the Activity entry is “<=13%”.

On to `COc1c(OC)c(O)c2c(=O)c(OC)c(-c3ccc(O)cc3)oc2c1OC` [CALYCOPTERIN], for which, in the experiment with KB [1], the Activity is on record as 0%.

Take `COc1ccc(-c2oc3c(OC)c(OC)c(OC)c(O)c3c(=O)c2OC)cc1CN(C)C`: the Activity result in the experiment with KB [1] is given as “<=13%”.

Regarding `COc1ccc(-c2oc3c(OC)c(OC)c(OC)c(O)c3c(=O)c2OC)cc1C=O`, the Activity result in the experiment on KB [1] is listed as “<=13%”.

In the case of `COc1ccc(-c2oc3c(OC)c(OC)c(OC)c(O)c3c(=O)c2OC)cc1CN`, the Activity result in the experiment with KB [1] is given as “<=13%”.

`COc1ccc(-c2oc3c(OC)c(OC)c(OC)c(O)c3c(=O)c2OC)cc1[N+](=O)[O-]` showed an Activity in the experiment on KB [1] of 13%.

Take `COc1ccc(-c2oc3c(OC)c(O)c(OC)c(O)c3c(=O)c2OC)cc1N`: the values for the concentration for half-maximal inhibition (IC50) (in experiment [2]; with KB [3]) were 85 µM and 6.2 µM, respectively.

For `COc1ccc(-c2oc3c(OC)c(OC)c(OC)c(OC)c3c(=O)c2OC)cc1N`, the Activity in the experiment on KB [1] came to 17%. This compound also displayed an inhibition in the experiment filed under Ovis aries of 5%. Moreover, the result in the experiment with HL-60 was inactive.

`COc1ccc(-c2oc3c(OC)c(OC)c(OC)c(O)c3c(=O)c2OC)cc1-c1cc(-c2oc3c(OC)c(OC)c(OC)c(O)c3c(=O)c2OC)ccc1OC`: the Activity result in the experiment with KB [1] is “<=13%”.
